Experimental data from ChEMBL document CHEMBL1141177, “The novel L- and D-amino acid derivatives of hydroxyurea and hydantoins: synthesis, X-ray crystal structure study, and cytostatic and antiviral activity evaluations” (J Med Chem, 2005).
pIC50: −log10 of the molar value. Converted amounts (≈) assume the structure as drawn.

What was measured:
[1] = test system: MCF7; assay: Inhibition of breast carcinoma cell line (MCF-7) growth; assay type: functional, cell-based; details: Homo sapiens
How it was run: (§1)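 Monolayers in DMEM with 10% FBS, 2 mM L-glutamine, penicillin/streptomycin, 37 °C, 5% CO2. Cells seeded on day 0, then compounds added in 5- and 10-fold dilutions (10^-8–10^-4 M) for 72 h. MTT read-out at 570 nm. Percent growth calculated relative to time-zero and untreated OD. Quadruplicates in three experiments; IC50 by linear interpolation, highest concentration reported as ">" when not reached.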

[2] = test system: L1210; assay: Inhibition of murine leukemia cells (L1210) growth; assay type: functional, cell-based; details: Mus musculus
[3] = test system: HEL; assay: Minimum cytotoxic concentration of compound that causes alteration of cell morphology in human embryonic lung cells; assay type: functional
How it was run: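 Human embryonic lung (HEL) cells were examined microscopically. MCC is the minimum concentration that causes a detectable alteration of cell morphology.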

[4] = test system: WI-38; assay: Inhibition of normal human fibroblast cell line (WI 38) growth; assay type: functional, cell-based; how it was run: as §1
[5] = test system: MIA PaCa-2; assay: Inhibition of pancreatic carcinoma cell line (MiaPaCa-2) growth; assay type: functional, cell-based; details: Homo sapiens; how it was run: as §1
[6] = Effective concentration required to reduce plaque formation by AD-169 strain of CMV virus in Human embryonic lung cells; assay type: functional, cell-based
How it was run: (§2)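 Plaque reduction assay in human embryonic lung (HEL) cell cultures, virus input 100 plaque forming units. Viruses: CMV strains AD-169 and Davis, VZV TK+ strain OKA and TK− strain 07/1. EC50 is the concentration that reduces virus plaque formation by 50%.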

[7] = test system: HEp-2; assay: Inhibition of laryngeal carcinoma cell line (Hep-2) growth; assay type: functional, cell-based; details: Homo sapiens; how it was run: as §1
[8] = test system: MOLT-4; assay: Inhibition of human T-lymphocyte cell line (Molt4/C8) growth; assay type: functional, cell-based
[9] = Effective concentration required to reduce plaque formation by Davis strain of CMV virus in Human embryonic lung cells; assay type: functional, cell-based; how it was run: as §2
[10] = test system: HEL; assay: Cytotoxic concentration to reduce the 50% cell growth of human embryonic lung cells; assay type: functional; details: Homo sapiens, HEL; read-out: CC50
[11] = test system: SW-620; assay: Inhibition of colon carcinoma cell line (SW 620) growth; assay type: functional, cell-based; details: Homo sapiens; how it was run: as §1
[12] = test system: Human alphaherpesvirus 3; assay: Effective concentration of compound required to reduce plaque formation by OKA strain of thymidine kinase positive VZ virus TK+ in human embryonic lung cells; assay type: functional, organism-based; details: Human alphaherpesvirus 3, lung
[13] = test system: Human alphaherpesvirus 3; assay: Reduction of plaque formation by VZV07/1 strain of thymidine kinase(TK-) deficient VZ virus in human embryonic lung cells; assay type: functional, organism-based; details: Human alphaherpesvirus 3, lung
[14] = test system: HeLa; assay: Inhibition of cervical carcinoma cell line (HeLa) growth; assay type: functional, cell-based; details: Homo sapiens; how it was run: as §1

| Structure (SMILES) | pIC50 [1] | pIC50 [2] | MCC [3] [µg/mL] | pIC50 [4] | pIC50 [5] | EC50 [6] [mg/L] | pIC50 [7] | pIC50 [8] | EC50 [9] [mg/L] | CC50 [10] [mg/L] | pIC50 [11] | EC50 [12] [mg/L] | EC50 [13] [mg/L] | pIC50 [14] |
| --- | --- | --- | --- | --- | --- | --- | --- | --- | --- | --- | --- | --- | --- | --- |
| O=C(NC1CCCCC1)C(NC(=O)n1nnc2ccccc21)c1ccccc1 (configuration not stated) | 4.24 | 4.02 | ≥ 16 | < 4.00 | ≤ 4.00 | > 3.2 | 4.16 | 4.04 | > 16 | 15 (≈ 39.7 µM) | < 4.00 | > 0.64 | > 3.2 | 4.17 |
| CCC(C)C1NC(=O)N(C2CCCCC2)C1=O (configuration not stated) |  |  |  |  |  |  |  | < 3.70 |  |  |  |  |  |  |
| CC(C)C(NC(=O)n1nnc2ccccc21)C(=O)NC1CCCC1 (configuration not stated) | 4.10 | < 3.70 | > 200 | ≤ 4.00 | < 4.00 | > 200 | 4.22 | < 3.70 | > 200 |  | < 3.70 | > 80 | > 200 | 4.02 |
| O=C(NC(c1ccccc1)c1ccccc1)C(Cc1ccccc1)NC(=O)n1nnc2ccccc21 (configuration not stated) | 4.79 | 4.77 | 80 | 4.84 | 4.62 | > 16 | 4.39 | 4.82 |  | 17.3 (≈ 36.4 µM) | 4.42 | > 0.13 | > 0.13 | 4.52 |
| O=C(NC(c1ccccc1)c1ccccc1)C(NC(=O)n1nnc2ccccc21)c1ccccc1 (configuration not stated) | 4.47 | 3.94 | 80 | 4.00 | 4.37 | > 16 | 4.23 | 4.05 | > 16 | 38.3 (≈ 83 µM) | 4.29 | > 3.2 | > 3.2 | 4.48 |
| O=C(NO)NC(Cc1ccccc1)C(=O)N1CCCC1 (configuration not stated) | < 4.00 | < 3.70 |  | ≤ 4.00 | < 4.00 |  | ≤ 4.00 | 3.72 |  |  | < 4.00 |  |  | < 4.00 |
| CCC(C)C(NC(=O)n1nnc2ccccc21)C(=O)NC(c1ccccc1)c1ccccc1 (configuration not stated) |  |  |  |  |  |  |  | 4.10 |  |  |  |  |  |  |
| O=C(NCc1ccccc1)C(Cc1ccccc1)NC(=O)n1nnc2ccccc21 (configuration not stated) |  |  |  |  |  |  |  | 3.84 |  |  |  |  |  |  |
| O=C(NC1CCCCC1)C(Cc1ccccc1)NC(=O)n1nnc2ccccc21 (configuration not stated) | 4.68 | 3.90 | 80 | 4.20 | ≤ 4.00 | > 16 | 4.19 | 3.94 | > 16 | 33 (≈ 84.3 µM) | 3.96 |  |  | 4.46 |
